Measurements: ChEMBL document CHEMBL2062503, “Potent and Selective Inhibitors of CK2 Kinase Identified through Structure-Guided Hybridization” (ACS Med Chem Lett, 2012)
Values after ≈ are worked out from the molar mass of the structure shown. Active and inactive are the calls of the source. The calls are words filed in the database; no cut-off is given here.

Key:
[1] = system: HCT-116; assay: Growth inhibition of human HCT116 cells after 72 hrs by alamar blue assay; type: functional; settings: HCT-116, 72 h
Method in brief: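 HCT-116 proliferation was read out by Alamar Blue. GI50 is reported in μM as the mean of at least three experiments.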

[2] = target: T1, Casein kinase II subunit alpha (Homo sapiens, UniProt P68400); assay: Inhibition of full length N-terminus His-tagged human CK2alpha expressed in insect Sf21 cells using BODIPY-FL-RRRDDDSDDD-CONH2 as substrate after 20 mins
T1 sequence (P68400 whole entry): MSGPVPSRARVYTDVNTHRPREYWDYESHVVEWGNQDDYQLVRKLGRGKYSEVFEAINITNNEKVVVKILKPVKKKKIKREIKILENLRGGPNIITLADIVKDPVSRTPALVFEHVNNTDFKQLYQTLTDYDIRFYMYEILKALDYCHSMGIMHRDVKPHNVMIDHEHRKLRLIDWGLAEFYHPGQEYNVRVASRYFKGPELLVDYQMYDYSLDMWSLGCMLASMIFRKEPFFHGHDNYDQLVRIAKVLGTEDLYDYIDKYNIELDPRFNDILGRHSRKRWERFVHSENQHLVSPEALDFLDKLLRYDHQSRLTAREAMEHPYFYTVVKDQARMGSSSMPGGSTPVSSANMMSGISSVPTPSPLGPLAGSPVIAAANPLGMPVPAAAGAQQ

[3] = Aqueous solubility of the compound; type: physicochemical; settings: buffer
Method in brief: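 Solubility was determined in aqueous medium at pH 7.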

[4] = Lipophilicity, log D of the compound; type: physicochemical; settings: octanol/water
[5] = Fraction unbound in human plasma; type: ADME, cell-free
[6] = system: SW480; assay: Antiproliferative activity against human SW480 cells by alamar blue assay; type: functional
Method in brief: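 SW480 proliferation was measured with the Alamar Blue read-out, and GI50 is reported in μM.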

[7] = target: Glycogen synthase kinase-3 beta (Homo sapiens, UniProt P49841); assay: Inhibition of GSK3beta
Glycogen synthase kinase-3 beta, sequence (P49841 whole entry): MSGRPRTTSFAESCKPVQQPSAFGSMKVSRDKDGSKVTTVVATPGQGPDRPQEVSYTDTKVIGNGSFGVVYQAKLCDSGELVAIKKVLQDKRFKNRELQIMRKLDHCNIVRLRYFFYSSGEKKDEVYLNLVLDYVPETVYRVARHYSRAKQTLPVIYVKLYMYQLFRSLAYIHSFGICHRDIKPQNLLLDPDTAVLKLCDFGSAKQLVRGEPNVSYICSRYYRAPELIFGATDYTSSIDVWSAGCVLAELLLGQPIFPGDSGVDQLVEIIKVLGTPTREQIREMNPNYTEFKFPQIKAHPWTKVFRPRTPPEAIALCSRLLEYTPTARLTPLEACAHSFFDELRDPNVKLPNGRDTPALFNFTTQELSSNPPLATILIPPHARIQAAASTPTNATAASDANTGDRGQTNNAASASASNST

[8] = target: Homeodomain-interacting protein kinase 2 (Homo sapiens, UniProt Q9H2X6); assay: Inhibition of HipK2
Homeodomain-interacting protein kinase 2, sequence (Q9H2X6 whole entry): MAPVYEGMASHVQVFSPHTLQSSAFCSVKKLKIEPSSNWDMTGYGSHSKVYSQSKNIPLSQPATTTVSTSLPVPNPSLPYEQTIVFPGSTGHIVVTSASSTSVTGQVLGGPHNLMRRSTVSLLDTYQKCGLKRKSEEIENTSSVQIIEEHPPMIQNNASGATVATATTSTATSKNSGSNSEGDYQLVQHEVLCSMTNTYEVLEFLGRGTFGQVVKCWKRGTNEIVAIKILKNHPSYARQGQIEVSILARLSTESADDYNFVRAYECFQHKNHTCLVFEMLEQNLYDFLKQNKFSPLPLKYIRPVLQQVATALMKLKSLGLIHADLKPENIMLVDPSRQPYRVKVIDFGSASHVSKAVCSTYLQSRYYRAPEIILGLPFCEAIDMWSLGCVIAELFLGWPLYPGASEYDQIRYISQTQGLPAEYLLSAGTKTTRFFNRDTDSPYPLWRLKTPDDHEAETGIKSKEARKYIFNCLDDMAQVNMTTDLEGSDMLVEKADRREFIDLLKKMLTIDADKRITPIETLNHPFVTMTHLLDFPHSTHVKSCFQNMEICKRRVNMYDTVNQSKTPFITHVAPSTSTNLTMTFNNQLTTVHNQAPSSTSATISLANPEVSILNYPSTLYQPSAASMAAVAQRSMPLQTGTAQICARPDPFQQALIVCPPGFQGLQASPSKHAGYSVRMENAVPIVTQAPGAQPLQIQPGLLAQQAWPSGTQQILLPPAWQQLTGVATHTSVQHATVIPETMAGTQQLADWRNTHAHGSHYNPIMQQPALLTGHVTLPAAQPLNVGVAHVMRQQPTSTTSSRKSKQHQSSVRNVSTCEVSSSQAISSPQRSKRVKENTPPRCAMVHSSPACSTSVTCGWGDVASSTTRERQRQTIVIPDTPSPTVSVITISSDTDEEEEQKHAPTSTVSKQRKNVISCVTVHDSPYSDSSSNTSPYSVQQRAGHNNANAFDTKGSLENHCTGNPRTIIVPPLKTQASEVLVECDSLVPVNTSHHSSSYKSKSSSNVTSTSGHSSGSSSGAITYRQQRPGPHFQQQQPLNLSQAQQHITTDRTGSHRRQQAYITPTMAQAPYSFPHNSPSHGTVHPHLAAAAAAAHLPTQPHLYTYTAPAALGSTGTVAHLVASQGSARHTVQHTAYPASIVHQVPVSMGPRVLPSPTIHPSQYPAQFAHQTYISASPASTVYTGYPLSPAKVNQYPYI

[9] = target: Cyclin-dependent kinase 2 (Homo sapiens, UniProt P24941); assay: Inhibition of CDK2
[10] = target: T1, Casein kinase II subunit alpha; assay: Inhibition of CK2alpha in human HCT116 cells assessed as decrease in AKT phosphorylation at S129 residue after 3 to 24 hrs
[11] = target: Voltage-gated inwardly rectifying potassium channel KCNH2 (Homo sapiens, UniProt Q12809); assay: Inhibition of human Erg
Voltage-gated inwardly rectifying potassium channel KCNH2, sequence (Q12809 whole entry): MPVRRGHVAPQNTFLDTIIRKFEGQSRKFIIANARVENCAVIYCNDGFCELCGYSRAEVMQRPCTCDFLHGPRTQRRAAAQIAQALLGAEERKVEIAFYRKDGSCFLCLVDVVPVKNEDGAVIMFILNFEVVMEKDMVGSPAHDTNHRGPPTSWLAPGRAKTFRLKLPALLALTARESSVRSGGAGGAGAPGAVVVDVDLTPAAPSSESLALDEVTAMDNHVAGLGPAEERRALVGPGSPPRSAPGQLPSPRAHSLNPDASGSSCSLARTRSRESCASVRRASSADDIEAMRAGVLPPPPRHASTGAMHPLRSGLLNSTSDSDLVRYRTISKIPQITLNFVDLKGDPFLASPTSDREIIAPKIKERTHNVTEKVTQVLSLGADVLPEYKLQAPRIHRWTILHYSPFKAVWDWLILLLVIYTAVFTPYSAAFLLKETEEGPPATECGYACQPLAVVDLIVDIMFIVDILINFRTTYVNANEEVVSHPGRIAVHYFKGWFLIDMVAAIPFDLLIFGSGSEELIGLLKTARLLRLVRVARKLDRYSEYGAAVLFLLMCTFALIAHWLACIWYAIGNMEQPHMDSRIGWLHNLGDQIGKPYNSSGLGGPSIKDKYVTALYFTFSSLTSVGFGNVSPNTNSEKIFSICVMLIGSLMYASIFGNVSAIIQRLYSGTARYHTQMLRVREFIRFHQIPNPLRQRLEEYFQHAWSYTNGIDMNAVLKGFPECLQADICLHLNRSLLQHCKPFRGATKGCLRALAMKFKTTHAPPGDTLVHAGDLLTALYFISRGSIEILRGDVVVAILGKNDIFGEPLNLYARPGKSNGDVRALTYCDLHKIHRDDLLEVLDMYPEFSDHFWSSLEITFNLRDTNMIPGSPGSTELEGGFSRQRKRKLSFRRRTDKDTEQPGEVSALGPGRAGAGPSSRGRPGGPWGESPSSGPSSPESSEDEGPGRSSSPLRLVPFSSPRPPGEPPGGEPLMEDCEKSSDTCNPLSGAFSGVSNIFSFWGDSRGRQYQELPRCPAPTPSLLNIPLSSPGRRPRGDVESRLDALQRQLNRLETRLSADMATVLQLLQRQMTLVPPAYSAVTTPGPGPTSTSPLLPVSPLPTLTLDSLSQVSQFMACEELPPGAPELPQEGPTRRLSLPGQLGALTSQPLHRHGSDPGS

[12] = system: MDR1; assay: Apparent permeability from apical to basolateral side in pig LLC-PK1 cells expressing MDR1; type: ADME, cell-based, Sus scrofa
[13] = target: T2, Cytochrome P450 1A2 (Homo sapiens, UniProt P05177); assay: Inhibition of CYP1A2; type: ADME
T2 sequence (P05177 whole entry): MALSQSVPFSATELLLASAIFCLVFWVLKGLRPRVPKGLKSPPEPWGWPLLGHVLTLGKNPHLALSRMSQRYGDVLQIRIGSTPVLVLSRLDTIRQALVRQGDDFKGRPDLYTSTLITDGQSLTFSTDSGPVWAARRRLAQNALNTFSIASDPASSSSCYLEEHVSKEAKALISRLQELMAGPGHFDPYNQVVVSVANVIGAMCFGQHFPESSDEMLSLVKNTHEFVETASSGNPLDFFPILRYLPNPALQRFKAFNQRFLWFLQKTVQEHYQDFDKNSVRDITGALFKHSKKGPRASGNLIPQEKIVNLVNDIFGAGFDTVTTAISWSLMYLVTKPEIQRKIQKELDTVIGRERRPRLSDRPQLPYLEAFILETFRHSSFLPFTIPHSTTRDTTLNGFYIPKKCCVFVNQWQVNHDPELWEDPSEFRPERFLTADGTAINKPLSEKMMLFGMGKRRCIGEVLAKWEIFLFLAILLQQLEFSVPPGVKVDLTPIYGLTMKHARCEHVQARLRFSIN

[14] = Intrinsic clearance in rat liver microsomes; type: ADME, Microsome; settings: read-out: CLH
[15] = AUC in rat at 10 mg/kg, po; type: ADME, organism-based; parameters: dose 10 mg/kg, route oral; settings: plasma
Method in brief: (§1)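 Rats received one oral dose of 10 mg/kg, and pharmacokinetic parameters were derived from that single administration.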

[16] = system: HCT-116; assay: Induction of apoptosis in human HCT116 cells assessed as caspase activation; type: functional, cell-based
[17] = Oral bioavailability in rat at 10 mg/kg; type: ADME, organism-based; settings: in vivo; method in brief: as §1
[18] = Clearance in rat at 10 mg/kg, po; type: ADME, organism-based; parameters: dose 10 mg/kg, route oral; settings: in vivo; method in brief: as §1
[19] = system: MDR1; assay: Apparent permeability from apical to basolateral side in MDCK cells expressing MDR1; type: ADME, cell-based, Canis lupus familiaris; settings: dog

SMILES | GI50 [1] | solubility [3] | logD [4] | fraction unbound [5] | GI50 [6] | other results
N#Cc1cnn2c(N)cc(-c3cccs3)nc12 | > 30 µM |  |  |  |  | 
CC(=O)Nc1cc2c(ccn2-c2cc(NC3CC3)n3ncc(C#N)c3n2)cc1C | > 30 µM |  |  |  |  | 
CC(=O)Nc1ccc2ccn(-c3cc(NCCCN(C)C)n4ncc(C#N)c4n3)c2c1 |  | 750 µM (≈ 312 µg/mL) | 1.6 | 0.1 | 25 µM | IC50 [2]: 0.03 µM; IC50 [7]: 2.6 µM; IC50 [8]: 0.06 µM; IC50 [9]: > 30 µM; IC50 [10]: 1.2 µM
CC(=O)Nc1ccc2c(c1)c(-c1cc(NC3CC3)n3ncc(C#N)c3n1)cn2CCC(=O)O |  |  |  |  |  | IC50 [7]: 6 µM; IC50 [8]: 0.57 µM; IC50 [9]: > 30 µM
CC(=O)Nc1ccc2[nH]cc(-c3cc(NC4CC4)n4ncc(C#N)c4n3)c2c1 | 0.7 µM |  |  |  | 0.7 µM | IC50 [2]: 0.005 µM; IC50 [7]: 0.25 µM; IC50 [8]: < 0.003 µM; IC50 [9]: 14 µM; IC50 [10]: 0.077 µM
CC(=O)Nc1ccc2cnn(-c3cc(NC4CC4)n4ncc(C#N)c4n3)c2c1 | 3.7 µM |  |  |  | 5 µM | IC50 [2]: 0.026 µM; IC50 [11]: > 33 µM; IC50 [7]: 0.7 µM; IC50 [8]: 0.05 µM; IC50 [9]: > 30 µM
N#Cc1cnn2c(NC3CC3)cc(-n3ccc4ccc(CO)cc43)nc12 | 10.1 µM | < 1 µM | 3.1 | 0.019 |  | 
COc1ccc(-c2cc(NC3CC3)n3ncc(C#N)c3n2)cc1 | 14 µM |  |  |  |  | 
COc1ccncc1-c1cc(NC2CC2)n2ncc(C#N)c2n1 | 16 µM |  |  |  | 15 µM | 
CC(=O)Nc1ccc2ccn(-c3cc(NCCN4CCOCC4)n4ncc(C#N)c4n3)c2c1 |  | 2 µM (≈ 0.889 µg/mL) |  | 0.11 | > 30 µM | Papp A→B [12]: ≤ 5 ×10⁻⁶ cm/s
CC(=O)Nc1ccc2ccn(-c3cc(NCCCCO)n4ncc(C#N)c4n3)c2c1 | 2.8 µM | 8 µM (≈ 3.23 µg/mL) | 2.6 | 0.041 |  | 
CC(=O)Nc1ccc2ccn(-c3cc(Nc4ccn(C)n4)n4ncc(C#N)c4n3)c2c1 | 0.46 µM |  |  |  | 0.56 µM | 
CC(=O)Nc1ccc2ccn(-c3cc(NC4COC4)n4ncc(C#N)c4n3)c2c1 | 2.2 µM | 1 µM (≈ 0.387 µg/mL) | 2.2 | 0.124 | 2.5 µM | 
CS(=O)(=O)Cc1ccc2ccn(-c3cc(NC4CC4)n4ncc(C#N)c4n3)c2c1 | 16.4 µM | < 1 µM | 2.5 | 0.018 |  | 
CC(=O)Nc1ccc2c(c1)N(c1cc(NC3CC3)n3ncc(C#N)c3n1)CC2 | 0.53 µM |  |  |  | 0.73 µM | IC50 [11]: > 33 µM
CC(=O)Nc1ccc2c(c1)c(-c1cc(NC3CC3)n3ncc(C#N)c3n1)cn2CCCO | 2.3 µM |  |  |  | 3.2 µM | 
COc1ccc(-c2cc(Nc3ccn(C)n3)n3ncc(C#N)c3n2)cc1 | 4.5 µM |  |  |  |  | 
CC(=O)Nc1cnc2ccn(-c3cc(NC4CC4)n4ncc(C#N)c4n3)c2c1 | 3 µM |  |  |  | 2.1 µM | IC50 [2]: < 0.003 µM; IC50 [13]: > 20 µM; IC50 [7]: 1 µM; IC50 [8]: 0.02 µM; IC50 [9]: > 30 µM
CC(=O)Nc1ccc2ccn(-c3cc(NCCN4CCCC4)n4ncc(C#N)c4n3)c2c1 |  | 15 µM (≈ 6.43 µg/mL) | 2.2 | 0.056 |  | 
COC(=O)CCn1cc(-c2cc(NC3CC3)n3ncc(C#N)c3n2)c2cc(NC(C)=O)ccc21 |  |  |  |  | 6.6 µM | 
CC(=O)N(C)c1ccc2ccn(-c3cc(NC4CC4)n4ncc(C#N)c4n3)c2c1 |  | < 1 µM | 2.9 |  |  | IC50 [2]: 0.011 µM; CLint scaled [14]: 100 mL/min/kg; IC50 [7]: 1.4 µM; IC50 [8]: < 0.003 µM; IC50 [9]: > 30 µM; IC50 [10]: 0.034 µM
N#Cc1cnn2c(N)cc(-c3ccccc3)nc12 | > 30 µM |  |  |  |  | 
CC(=O)Nc1ccc2c(c1)c(-c1cc(NC3CC3)n3ncc(C#N)c3n1)cn2CCO | 2.7 µM |  |  |  | 4.5 µM | 
CC(=O)Nc1ccc2ccn(-c3cc(NCCCN4CCCC4)n4ncc(C#N)c4n3)c2c1 |  | > 1000 µM | 1.8 | 0.067 | 13 µM | Papp A→B [12]: ≤ 5 ×10⁻⁶ cm/s; AUC [15]: 0.065 µM·h
CC(=O)Nc1ccc2ccn(-c3cc(NC4CC4)n4ncc(C#N)c4n3)c2c1 | 0.53 µM | < 10 µM | 3.3 | < 0.01 | 1 µM | Activity [16]: Active; bioavailability [17]: 5%; CL/F [18]: 10 mL/min/kg; IC50 [11]: 8.6 µM; IC50 [13]: 0.1 µM; Papp A→B [19]: 22 ×10⁻⁶ cm/s; IC50 [7]: 0.13 µM; IC50 [8]: 0.03 µM; IC50 [9]: 26 µM
CC(=O)Nc1ccc2c(c1)c(-c1cc(NC3CC3)n3ncc(C#N)c3n1)cn2C | 0.7 µM |  |  |  | 1.1 µM | 
